Assay results: ChEMBL document CHEMBL4715813, “Allicin-inspired pyridyl disulfides as antimicrobial agents for multidrug-resistant Staphylococcus aureus” (Eur J Med Chem, 2018)
Values after ≈ are worked out from the molar mass of the structure shown. Active and inactive are the calls of the source. The rule behind the calls is not given here.

Legend:
Staphylococcus aureus [1] = test: Antibacterial activity against vancomycin-intermediate resistant Staphylococcus aureus Mu50 ATCC 700699 assessed as bacterial growth inhibition by measuring fold increase in MIC between 5 to 7 passages by broth dilution method; format: functional
Klebsiella pneumoniae = test: Antibacterial activity against multidrug-resistant Klebsiella pneumoniae ATCC 700603 assessed as zone of inhibition by disc diffusion method; format: functional
Escherichia coli = test: Antibacterial activity against beta-lactam resistant Escherichia coli BAA 2326 assessed as zone of inhibition by disc diffusion method; format: functional
Acinetobacter baumannii = test: Antibacterial activity against multidrug-resistant Acinetobacter baumannii BAA 1605 assessed as zone of inhibition by disc diffusion method; format: functional
Staphylococcus aureus [2] = test: Synergistic antibacterial activity against methicillin-resistant Staphylococcus aureus ATCC 43300 in presence of vancomycin by disc diffusion method; format: functional, organism-based
Bacillus anthracis = test: Antibacterial activity against Bacillus anthracis Sterne 34F2 assessed as zone of inhibition by disc diffusion method; format: functional
Enterococcus faecium = test: Antibacterial activity against vancomycin-resistant Enterococcus faecium ATCC 700221 assessed as zone of inhibition by disc diffusion method; format: functional
Staphylococcus aureus [3] = test: Antibacterial activity against community acquired methicillin-resistant Staphylococcus aureus BAA 1747 assessed as zone of inhibition by disc diffusion method; format: functional
Staphylococcus aureus [4] = test: Antibacterial activity against vancomycin-intermediate resistant Staphylococcus aureus Mu50 ATCC 700699 assessed as zone of inhibition by disc diffusion method; format: functional
Staphylococcus aureus [5] = test: Antibacterial activity against vancomycin-resistant Staphylococcus aureus HIP11714 assessed as zone of inhibition by disc diffusion method; format: functional
[6] = test system: Staphylococcus epidermidis; test: Antibacterial activity against Staphylococcus epidermidis ATCC 14990 assessed as zone of inhibition by disc diffusion method; format: functional
Staphylococcus aureus [7] = test: Antibacterial activity against methicillin-susceptible Staphylococcus aureus ATCC 25923 assessed as bacterial growth inhibition incubated for 20 hrs by broth dilution method; format: functional
Summary of the method: (§1)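 Broth microdilution: 0.5 McFarland suspension from an overnight culture, diluted 1:100 in cation-adjusted Mueller Hinton broth (CAMHB), given serial dilutions of test agent for 20 h at 37 °C. MIC is the lowest concentration with no visible growth.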

Staphylococcus aureus [8] = test: Bactericidal activity against methicillin-susceptible Staphylococcus aureus ATCC 25923 assessed as bacterial killing incubated for over night; format: functional
Summary of the method: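 5 μL from each well was spotted on agar and incubated overnight. MBC was taken as the lowest concentration with no visible growth.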

Staphylococcus aureus [9] = test: Antibacterial activity against methicillin-resistant Staphylococcus aureus ATCC 43300 assessed as bacterial growth inhibition incubated for 20 hrs by broth dilution method; format: functional; summary of the method: as §1
Staphylococcus aureus [10] = test: Bactericidal activity against methicillin-resistant Staphylococcus aureus ATCC 43300 assessed as bacterial killing incubated for over night; format: functional
Summary of the method: (§2)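 For MBC, 5 μL from each well was spotted on agar and incubated overnight; MBC is the lowest concentration with no visible growth. Ratio taken as MBC over MIC.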

Staphylococcus aureus [11] = test: Ratio of MBC to MIC against methicillin-resistant Staphylococcus aureus ATCC 43300; format: functional; summary of the method: as §2
Staphylococcus aureus [12] = test: Antibacterial activity against linezolid-resistant Staphylococcus aureus assessed as bacterial growth inhibition incubated for 20 hrs by broth dilution method; format: functional; summary of the method: as §1
Staphylococcus aureus [13] = test: Ratio of MBC to MIC against heterogeneous vancomycin-intermediate Staphylococcus aureus Mu3 ATCC 700698; format: functional; summary of the method: as §2
Staphylococcus aureus [14] = test: Antibacterial activity against vancomycin-intermediate resistant Staphylococcus aureus Mu50 ATCC 700699 assessed as bacterial growth inhibition incubated for 20 hrs by broth dilution method; format: functional; summary of the method: as §1
Staphylococcus aureus [15] = test: Ratio of MBC to MIC against vancomycin-intermediate resistant Staphylococcus aureus Mu50 ATCC 700699; format: functional; summary of the method: as §2
Staphylococcus aureus [16] = test: Antibacterial activity against vancomycin-resistant Staphylococcus aureus HIP11714 assessed as inhibition of bacterial growth incubated for 20 hrs by broth microdilution method; format: functional; conditions: HIP11714, 20 h; summary of the method: as §1
Staphylococcus aureus [17] = test: Bactericidal activity against Vancomycin-resistant Staphylococcus aureus HIP11714 assessed as bacterial killing incubated for over night; format: functional; summary of the method: as §2
Staphylococcus aureus [18] = test: Antibacterial activity against vancomycin-intermediate Staphylococcus aureus clinical isolate 12 assessed as bacterial growth inhibition after 20 hrs by broth microdilution assay; format: functional; summary of the method: as §1
Staphylococcus aureus [19] = test: Antibacterial activity against vancomycin-resistant Staphylococcus aureus HIP11714 assessed as inhibition of bacterial growth measured between 2 and 4 passages at 0.5 times of MIC incubated for 20 hrs by resistant development assay; format: functional, organism-based
Staphylococcus aureus [20] = test: Antibacterial activity against heterogeneous vancomycin-intermediate Staphylococcus aureus Mu3 ATCC 700698 assessed as inhibition of bacterial growth between 2 and 4 passages at 0.5 times of MIC incubated for 20 hrs by resistant development assay; format: functional, organism-based
Summary of the method: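 Serial passage with hVISA Mu3, VISA and VRSA strains grown at 0.5× MIC of agent (± equimolar vancomycin). […] MIC was read visually at each passage.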

Staphylococcus aureus [21] = test: Antibacterial activity against methicillin-susceptible Staphylococcus aureus ATCC 25923 in presence of 10% v/v serum; format: functional
MDA-MB-231 = test: Cytotoxicity against human MDA-MB-231 cells assessed as reduction in cell viability after 72 hrs by MTT assay; format: cell-based; conditions: MDA-MB-231, 72 h
Summary of the method: (§3)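 MTT viability: MDA-MB-231 and HepG2 cells (kept in DMEM with 10% FBS) were seeded at 5000/well and allowed to adhere overnight. They were exposed to 0.001–100 μM for 72 h, then given MTT 1 mg/mL in PBS pH 7.4 for 2 h. Formazan was dissolved in DMSO and A570 read. IC50 was taken from dose-response curves.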

HepG2 = test: Cytotoxicity against human HepG2 cells assessed as reduction in cell viability after 72 hrs by MTT assay; format: cell-based; conditions: HepG2, 72 h; summary of the method: as §3
Staphylococcus aureus [22] = test: Antibacterial activity against methicillin-susceptible Staphylococcus aureus ATCC 25923 assessed as delayed bacterial proliferation at 0.25 times of MIC for 10 hrs; format: functional, organism-based
Staphylococcus aureus [23] = test: Bacteriostatic activity against methicillin-susceptible Staphylococcus aureus ATCC 25923 assessed as reduction in bacterial metabolism at 0.25 to 1 times of MIC incubated for 1 hr by C12-resazurin dye based fluorescence assay; format: functional, organism-based
Staphylococcus aureus [24] = test: Disruption of membrane potential in Staphylococcus aureus at 3 to 30 uM by DiOC2(3) probe based flow cytometric analysis; format: functional, organism-based; conditions: dose 3-30 µM, TDE = time-dependent effect
Summary of the method: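 An overnight S. aureus culture was diluted 1:100 in LB, shaken 2 h at 37 °C, then diluted to a final 1:200. Cells were treated with 3–30 μM, DMSO 2% vehicle or CCCP at 37 °C with shaking. At 15 and 30 min, samples were stained 20 min with DiOC2(3). Flow cytometry used ex 488 nm, green 530/30 and red 585/42, reported as red/green ratio (mean ± SEM).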

Staphylococcus aureus [25] = test: Induction of intracellular oxidant species generation in Staphylococcus aureus ATCC 25923 by DCFH-DA dye based fluorescence assay; format: functional, organism-based
Summary of the method: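 OD600 1.5 suspension of S. aureus […] in HBSS given agent (from 2 or 10 mM stock), DMSO or water, then DCFH diacetate from a 100 μM stock in DMSO. Intracellular oxidation read by fluorescence (ex 485, em 535 nm).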

For `CCCCCCCCSSc1ccccn1`, the “fold change (FC)” value (Staphylococcus aureus [1]) was greater than 2, the “diameter of the inhibition zone (DIZ)” value (Klebsiella pneumoniae) was 0 mm and the “diameter of the inhibition zone (DIZ)” value (Escherichia coli) was 0 mm. For the same compound, the “diameter of the inhibition zone (DIZ)” value (Acinetobacter baumannii) was 0 mm, the Activity (Staphylococcus aureus [2]) was “Active” and the “diameter of the inhibition zone (DIZ)” value (Bacillus anthracis) was 48 mm. For the same compound, the “diameter of the inhibition zone (DIZ)” value (Enterococcus faecium) was 12 mm, the “diameter of the inhibition zone (DIZ)” value (Staphylococcus aureus [3]) was 30 mm and the “diameter of the inhibition zone (DIZ)” value (Staphylococcus aureus [4]) was 43 mm. The “diameter of the inhibition zone (DIZ)” value (Staphylococcus aureus [5]) was 38 mm, the “diameter of the inhibition zone (DIZ)” value [6] was 46 mm and the MIC (Staphylococcus aureus [7]) was 12.5 µM (≈ 3.19 µg/mL). For the same compound, the MBC (Staphylococcus aureus [8]) was greater than 50 µM, the MIC (Staphylococcus aureus [9]) was 6.25 µM (≈ 1.6 µg/mL) and the MBC (Staphylococcus aureus [10]) was greater than 50 µM. It also gave a Ratio (Staphylococcus aureus [11]) greater than 8, an MIC (Staphylococcus aureus [12]) of 25 µM (≈ 6.39 µg/mL) and a Ratio (Staphylococcus aureus [13]) greater than 4. For the same compound, the MIC (Staphylococcus aureus [14]) was 3.13 µM (≈ 0.8 µg/mL), the Ratio (Staphylococcus aureus [15]) was 8 and the MIC (Staphylococcus aureus [16]) was 6.25 µM (≈ 1.6 µg/mL). It also gave an MBC (Staphylococcus aureus [17]) greater than 50 µM, an MIC50 (Staphylococcus aureus [18]) of 12.5 µM (≈ 3.19 µg/mL) and an MIC90 (Staphylococcus aureus [18]) of 12.5 µM (≈ 3.19 µg/mL). For the same compound, the Activity (Staphylococcus aureus [19]) was “Active”, the Activity (Staphylococcus aureus [20]) was “Active” and the MIC (Staphylococcus aureus [21]) was 25 µM. For the same compound, the IC50 (MDA-MB-231) was 74.9 µM, the IC50 (HepG2) was no less than 100 µM and the Activity (Staphylococcus aureus [22]) was “Active”. For the same compound, the Activity (Staphylococcus aureus [23]) was “Active”, the Activity (Staphylococcus aureus [24]) was “Tde” and the Activity (Staphylococcus aureus [25]) was “Active”.
